# Rows were chosen to be rich in hits. Some 0.91% of all compounds tested hit in one or more screens of this group.
# Pf gametocyte – P. falciparum stage V gametocyte viability inhibition; P. falciparum stage V gametocytes, ATP luminescence, 24 h; inhibition, % at 10.9 µM; 0.065% of 150,000 active;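 active = inhibition above the mean plus 3 SD of compounds within the control limits, set per campaign, cut at about 38% in these data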;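 note: 0% = DMSO wells and 100% = medium only without gametocytes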
# Lipid droplet – modulators of hepatic lipid droplet formation; AML12 mouse hepatocytes, oleate lipid droplets, BODIPY imaging; inhibition, % at 6.5 µM; 0.4% of 240,000 active; AID 1656;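 active = lipid droplet intensity inhibited by at least 50%, with more than 500 cells counted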
#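 Assay system: AML12 hepatocytes (mouse) / Also added: 100 µM oleic acid challenge / Times: overnight treatment with compound plus oleate / Detection: high-content imaging of BODIPY-stained droplets and DAPI nuclei / Evaluation: % inhibition of lipid droplet signal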
# L929 necroptosis – blocks zVAD induced death of L929 cells; 0.38% of 220,000 active; viability rescue, % at 10 µM; L929 zVAD necroptosis rescue, ATP luminescence, 24 h; with zVAD 60 µM;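 active = activation, scaled between plate controls, above about 75%, limit read from the data; inactive = activation under that limit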;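 note: 0% = zVAD with DMSO and 100% = DMSO alone without zVAD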
# TNF necrop inh – inhibitors of TNF-alpha induced necroptosis in Jurkat FADD-/- cells | Jurkat FADD-/- TNF necroptosis rescue, ATP luminescence, 24 h; 0 = TNF only, 100 = no-TNF cells | activation (protection from cell death), % at 10 µM | 0.068% of 220,000 active;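 active = activation, meaning protection from cell death, of at least 50% relative to plate controls; inactive = activation below 50%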;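 note: necroptosis triggered by 40 ng/mL TNF-alpha added together with compound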
# Arbovirus inh – blocks arbovirus infection; arbovirus infection cell-based antiviral screen; inhibition, % at 10 µM; 0.37% of 200,000 active; in the data active = inhibition above about 30%
# zVAD necrop conf – confirmed blocker of zVAD induced death in L929 cells; shares compounds with L929 necroptosis; L929 zVAD-induced necroptosis rescue, ATP luminescence, 24 h; activation (protection from necroptosis), % at 10 µM; 16% of 760 active; AID 463117;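 active = mean protection from necroptosis of at least 50% over duplicate tests; inactive = mean protection below 50%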;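 note: 0% = cells with zVAD alone and 100% = vehicle cells without zVAD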
# Hep lipid conf – confirmation of inhibitors of hepatic lipid droplet formation. shares compounds with Lipid droplet. AML12 mouse hepatocytes, BODIPY lipid droplet imaging; droplets induced with 100 µM oleic acid. inhibition, % at 5.2 µM. 65% of 870 active. AID 463183;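 active = inhibition of lipid droplet metric at least 50%, with more than 300 cells in each of four replicates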;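 note: plate controls were DMSO with oleic acid for no effect and 5 µM Triacsin-C for full effect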
# AML12 cytotox – counter-screen for cytotoxicity in AML12 mouse hepatocytes; shares compounds with Lipid droplet; DAPI nuclear morphology cytotoxicity imaging; stronger effect = higher value; cells fed 100 µM oleate overnight; z-score at 5 µM; 3% of 870 active; AID 463200; in the data active = z-score above about 6.3;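 note: compound exposure lasted overnight at 37 °C before fixation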
# AML12 tox conf – AML12 hepatocyte cytotoxicity, confirmed | shares compounds with Lipid droplet | AML12 mouse hepatocyte viability, ATP luminescence; cells loaded with 100 µM oleic acid | cytotoxicity, % at 50 µM | 530 tested, under 10 active;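 active = cytotoxicity above 50% in each of four replicates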;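 note: compound exposure lasted overnight at 37 °C before the ATP read; 0% = DMSO-treated cells and 100% = wells with no cells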
# The depositor's hits bear a star; x = not tested or not shown.
SMILES,Pf gametocyte,Lipid droplet,L929 necroptosis,TNF necrop inh,Arbovirus inh,Hep lipid conf,AML12 cytotox,others
O=C(O)C(Nc1nc(C(F)(F)F)nc2ccccc12)c1ccccc1 (configuration not stated),-5,-2,x,x,x,x,x,
Cc1ccc2c(c1)c1c(n2CC(O)Cn2c(C)nc3ccccc32)/C(=N\O)CCC1 (configuration not stated),x,-7,1,-3,-33,x,x,
CCOc1ncccc1C(=O)OC(C)C(=O)Nc1ccc(CC)cc1 (configuration not stated),-11,53*,2,2,5,97*,-0.59,AML12 tox conf=16
O=C(Cc1ccccc1)Nn1c(-c2ccccc2)nc2ccccc2c1=O,1,57*,2,2,13,64*,0.09,AML12 tox conf=9
CCOc1ccc(C(=O)Nc2cccc(C(=O)O)c2)cc1Cl,-6,6,2,-1,8,x,x,
COc1ccccc1-n1c(SCC(=O)NCC2CCCO2)nc2c([nH]c3ccccc32)c1=O (configuration not stated),x,-1,x,x,x,x,x,
CCCOc1ccccc1C(=O)N(Cc1ccco1)C1CCS(=O)(=O)C1 (configuration not stated),10,x,0,1,9,x,x,
COc1cc(NC(=O)c2n[nH]c(=O)c3ccccc23)cc(OC)c1,-1,-10,0,0,x,x,x,
CCOC(=O)c1sc2cc([N+](=O)[O-])cc(SCCO)c2c1N,-3,52*,0,2,-19,61*,-0.48,
COc1ccccc1CC(=O)Nc1ccc(S(=O)(=O)N2CCOCC2)cc1,x,20,x,x,x,x,x,
Oc1ccc2ccccc2c1N=Nc1ccccc1F,15,93*,0,-3,x,95*,0.84,
O=C(/C=C/c1ccccc1)NC(=S)Nc1ccccc1O,x,-11,x,x,x,x,x,
CCCCNC(=O)c1ccc2c(c1)N(C)C(=O)c1ccccc1S2,x,78*,x,x,x,71*,0.54,AML12 tox conf=13
Cc1ccc(-n2nc3c(=O)n(CC(=O)NC4CCCCC4)nc(C)c3c2C)cc1,x,57*,x,x,x,88*,-0.23,AML12 tox conf=17
C=CCC(=O)N1CCC(n2nccc2NC(=O)CCOc2ccccc2)CC1,x,61*,x,x,x,19,-0.46,
COc1ccc(OCC(=O)Nc2ccccc2-c2ccccc2)cc1,23,0,3,-7,-18,x,x,
CCOc1ccc2c(c1)-c1c(ssc1=S)C(C)(C)N2C(=O)CSC1=NCCS1,-46,54*,0,3,-6,13,0.2,
C[C@H](NC(=O)c1nc[nH]c1C(=O)N1CCN(c2ccccc2)CC1)c1ccccc1,13,x,x,x,x,x,x,
Cc1cc(C)cc(NC(=S)N2CCC(C(=O)c3ccc(F)cc3)CC2)c1,-5,x,x,x,x,x,x,
CCOC(=O)C1CCC(CN(Cc2ccccc2)S(=O)(=O)c2ccc([N+](=O)[O-])cc2)CC1 (configuration not stated),4,59*,-1,4,-8,82*,-0.46,AML12 tox conf=6
CCC1=NN2C(=N)/C(=C\c3cccn3-c3ccc(OC)cc3)C(=O)N=C2S1,10,10,0,-2,30,x,x,
CCOc1ccc(NC(=O)CN(C)C(=O)c2ccc(OCC3CCCO3)cc2)cc1OCC (configuration not stated),x,-8,x,x,x,x,x,
CCCCN(C(=O)CCC(=O)Nc1cc(C)on1)C(C(=O)NC1CCCC1)c1ccc(OCC)cc1 (configuration not stated),x,74*,x,x,x,91*,-0.33,AML12 tox conf=9
CCCn1nc2cc(C(=O)NCc3ccc(OC(F)(F)F)cc3)ccc2c1OCC,12,67*,0,2,-13,98*,-0.66,AML12 tox conf=6
O=C(Cc1coc2ccc3ccccc3c12)NC1CCCc2ccccc21 (configuration not stated),-4,52*,0,1,-6,91*,0.16,AML12 tox conf=19
SMILES,Pf gametocyte,Lipid droplet,L929 necroptosis,TNF necrop inh,Arbovirus inh,Hep lipid conf,AML12 cytotox,others
C/C(=N\Nc1ccc(S(=O)(=O)Nc2ccc(Cl)cc2)cc1[N+](=O)[O-])c1ccc(N2CCOCC2)cc1,-3,88*,1,1,5,65,-0.29,AML12 tox conf=11
Cc1nc2ccccc2nc(=O)c1NNc1ccccc1,4,59*,76*,5,-1,59*,2.3,zVAD necrop conf=3
CCOC(=O)c1cccc(NC(=O)c2cc(C)nn2-c2ccccc2)c1,x,-26,x,x,x,x,x,
CCOc1ccc(NS(=O)(=O)c2ccc(C(=O)N(CC)CC(=O)NCc3cccs3)cc2)cc1,x,78*,x,x,x,98*,-0.11,AML12 tox conf=20
COCc1ccc(CN2CCC(n3nccc3NC(=O)CCCc3ccccc3)CC2)o1,x,3,x,x,x,x,x,
CCOc1ccc(S(=O)(=O)NCc2cccnc2)cc1C(C)C,-14,-12,x,x,x,x,x,
O=C(NCC(=O)N(c1cccnc1)C(C(=O)NC1CCCCC1)c1ccccc1F)c1ccco1 (configuration not stated),x,-6,x,x,x,x,x,
O=[N+]([O-])c1cc2c(c(CSc3nnc(Nc4ccccc4)s3)c1)OCOC2,x,64*,0,-3,-7,93*,-1.6,AML12 tox conf=9
COc1cc(NC(=O)c2ccnc(N)c2)cc(C(=O)Nc2cccc(C(F)(F)F)c2)c1,-34,7,2,5,x,x,x,
CN(CC1CCCO1)S(=O)(=O)c1ccc(C(=O)NCc2ccccc2)cc1 (configuration not stated),-1,8,12,1,4,x,x,
O=C(CSc1nc2scc(-c3ccccc3)c2c(=O)[nH]1)N1CCOCC1,x,2,x,x,x,x,x,
CC(C)Oc1ccc(C(=O)OC(C)C(=O)Nc2nc(-c3cccc([N+](=O)[O-])c3)cs2)cc1 (configuration not stated),x,91*,2,10,6,97*,0.34,AML12 tox conf=10
CCOc1ccc(NC(=O)CSC2=NCCN2)cc1,3,-1,5,-1,5,x,x,
CCN1C(=O)/C(=C/C=C2/Sc3ccc4ccccc4c3N2CCO)SC1=S,5,77*,-1,-5,1,19,-0.31,
Cc1cc(NC(=O)c2ccc(S(=O)(=O)N(C)CC3CCCO3)cc2)no1 (configuration not stated),6,14,3,0,6,x,x,
COc1ccc(-c2csc(NNC3=NCCCCC3)n2)cc1,-11,115*,-2,-4,-2,112*,-0.25,AML12 tox conf=32
CCC(=O)n1nc(-c2ccc(Cl)cc2)nc1NCc1ccccc1,x,x,1,-6,-24,x,x,
Cc1ccc(-n2nc3c(=O)n(C(C)C(=O)NCCc4cccs4)nc(C)c3c2C)cc1 (configuration not stated),x,53*,x,x,x,96*,-0.5,AML12 tox conf=20
COc1ccc2c(c1)c(CC(=O)Nc1ccccc1OC)c(C)n2C(=O)c1ccc(Cl)cc1,-4,67*,-1,3,2,-75,7.9,

# Screening results (PubChem)
